From ChEMBL document CHEMBL1649333, “In vivo efficacy of simulated human dosing regimens of prolonged-infusion doripenem against carbapenemase- producing Klebsiella pneumoniae” (2010)
In brackets after ≈: the same amount, converted by molar mass. Activity calls are given as the source filed them. No cut-off for these calls is given here.

How the values were obtained:
Klebsiella pneumoniae [1] = experiment: Antimicrobial activity against Klebsiella pneumoniae; assay type: functional
Klebsiella pneumoniae [2] = experiment: Antimicrobial activity against Klebsiella pneumoniae isolate KPC 353 by broth microdilution method; assay type: functional
Method in brief: (§1)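 MIC by CLSI broth microdilution, triplicate determinations, modal value reported. QC strain P. aeruginosa 27853. Isolates kept frozen at −80°C in skim milk and subcultured twice on blood agar (TSA + 5% sheep blood) at 35°C before use.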

Klebsiella pneumoniae [3] = experiment: Antimicrobial activity against Klebsiella pneumoniae isolate KPC 353 by Etest; assay type: functional
Method in brief: (§2)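 Etest on each clinical isolate, run in triplicate and read per the manufacturer's instructions; the modal MIC is reported. Quality control strain P. aeruginosa ATCC 27853. Isolates stored at −80°C in double-strength skim milk and subcultured twice on Trypticase soy agar with 5% sheep blood at 35°C before testing.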

Klebsiella pneumoniae [4] = experiment: Antimicrobial activity against Klebsiella pneumoniae isolate KPC 354 by broth microdilution method; assay type: functional; method in brief: as §1
Klebsiella pneumoniae [5] = experiment: Antimicrobial activity against Klebsiella pneumoniae isolate KPC 354 by Etest; assay type: functional; method in brief: as §2
Klebsiella pneumoniae [6] = experiment: Antimicrobial activity against Klebsiella pneumoniae isolate KPC 356 by broth microdilution method; assay type: functional; method in brief: as §1
Klebsiella pneumoniae [7] = experiment: Antimicrobial activity against Klebsiella pneumoniae isolate KPC 356 by Etest; assay type: functional; method in brief: as §2
Klebsiella pneumoniae [8] = experiment: Antimicrobial activity against Klebsiella pneumoniae isolate KPC 357 by broth microdilution method; assay type: functional; method in brief: as §1
[9] = fT>MIC in Klebsiella pneumoniae isolate KPC 353 infected in human at 2 g administered as 4 hrs infusion every 8 hrs; assay type: functional
[10] = fT>MIC in Klebsiella pneumoniae isolate KPC 354 infected in human at 1 g administered as 4 hrs infusion every 8 hrs; assay type: functional
[11] = fT>MIC in Klebsiella pneumoniae isolate KPC 354 infected in human at 2 g administered as 4 hrs infusion every 8 hrs; assay type: functional
[12] = fT>MIC in Klebsiella pneumoniae isolate KPC 356 infected in human at 1 g administered as 4 hrs infusion every 8 hrs; assay type: functional
[13] = fT>MIC in Klebsiella pneumoniae isolate KPC 356 infected in human at 2 g administered as 4 hrs infusion every 8 hrs; assay type: functional
[14] = fT>MIC in Klebsiella pneumoniae isolate KPC 357 infected in human at 1 g administered as 4 hrs infusion every 8 hrs; assay type: functional
[15] = fT>MIC in Klebsiella pneumoniae isolate KPC 357 infected in human at 2 g administered as 4 hrs infusion every 8 hrs; assay type: functional
[16] = fT>MIC in Klebsiella pneumoniae isolate KPC 359 infected in human at 1 g administered as 4 hrs infusion every 8 hrs; assay type: functional
[17] = fT>MIC in Klebsiella pneumoniae isolate KPC 359 infected in human at 2 g administered as 4 hrs infusion every 8 hrs; assay type: functional
[18] = fT>MIC in Klebsiella pneumoniae isolate KPC 360 infected in human at 1 g administered as 4 hrs infusion every 8 hrs; assay type: functional
[19] = fT>MIC in Klebsiella pneumoniae isolate KPC 360 infected in human at 2 g administered as 4 hrs infusion every 8 hrs; assay type: functional
[20] = fT>MIC in Klebsiella pneumoniae isolate KPC 361 infected in human at 1 g administered as 4 hrs infusion every 8 hrs; assay type: functional
[21] = fT>MIC in Klebsiella pneumoniae isolate KPC 361 infected in human at 2 g administered as 4 hrs infusion every 8 hrs; assay type: functional
Klebsiella pneumoniae [22] = experiment: Antimicrobial activity against Klebsiella pneumoniae isolate KPC 354 in immunocompetent mouse thigh infection model assessed as reduction in bacterial load in mouse thigh at 2 g after 24 hrs; assay type: functional, Thigh muscle
Method in brief: (§3)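 Immunocompetent ICR mouse thigh model. Uranyl nitrate 5 mg/kg i.p. on day −3, no cyclophosphamide. Thighs inoculated i.m. with ~10⁸ CFU. From 2 h, s.c. doripenem regimens simulating human 1 or 2 g q8h 4-h infusions, given as three 8-h intervals; saline controls. Thighs homogenized in saline and plated at 24 h; change in log₁₀ CFU relative to 0-h untreated mice.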

Klebsiella pneumoniae [23] = experiment: Antimicrobial activity against Klebsiella pneumoniae isolate KPC 361 in immunocompromized mouse thigh infection model assessed as reduction in bacterial load in mouse thigh at 1 g after 24 hrs; assay type: functional, organism-based; settings: Thigh muscle
Method in brief: (§4)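 Neutropenic murine thigh model. Cyclophosphamide 150 and 100 mg/kg i.p. at 4 and 1 days pre-inoculation. Uranyl nitrate 5 mg/kg i.p. at day −3 for renal impairment. Each thigh injected i.m. with ~10⁶ CFU/ml, 0.1 ml. At 2 h, s.c. doripenem regimens simulating human fT>MIC for 1 or 2 g q8h 4-h infusion; saline controls. Thighs plated at 24 h; Δlog₁₀ CFU vs 0-h controls; stasis <1 log change.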

Klebsiella pneumoniae [24] = experiment: Antimicrobial activity against Klebsiella pneumoniae isolate KPC 353 in immunocompromized mouse thigh infection model assessed as decrease in bacterial density in mouse thigh at 1 g after 24 hrs; assay type: functional, Thigh muscle; method in brief: as §4
Klebsiella pneumoniae [25] = experiment: Antimicrobial activity against Klebsiella pneumoniae isolate KPC 354 in immunocompromized mouse thigh infection model assessed as decrease in bacterial density in mouse thigh at 1 g after 24 hrs; assay type: functional, Thigh muscle; method in brief: as §4
Klebsiella pneumoniae [26] = experiment: Antimicrobial activity against Klebsiella pneumoniae isolate KPC 356 in immunocompromized mouse thigh infection model assessed as decrease in bacterial density in mouse thigh at 1 g after 24 hrs; assay type: functional, Thigh muscle; method in brief: as §4
Klebsiella pneumoniae [27] = experiment: Antimicrobial activity against Klebsiella pneumoniae isolate KPC 357 in immunocompromized mouse thigh infection model assessed as decrease in bacterial density in mouse thigh at 1 g after 24 hrs; assay type: functional, Thigh muscle; method in brief: as §4
Klebsiella pneumoniae [28] = experiment: Bacteriostatic activity against Klebsiella pneumoniae isolate KPC 359 in immunocompromized mouse thigh infection model at 2 g after 24 hrs; assay type: functional, organism-based; settings: Thigh muscle; method in brief: as §4
Klebsiella pneumoniae [29] = experiment: Antimicrobial activity against Klebsiella pneumoniae isolate KPC 361 in immunocompromized mouse thigh infection model assessed as reduction in bacterial load in mouse thigh at 2 g after 24 hrs; assay type: functional, organism-based; settings: Thigh muscle; method in brief: as §4
Klebsiella pneumoniae [30] = experiment: Antimicrobial activity against Klebsiella pneumoniae isolate KPC 356 in immunocompetent mouse thigh infection model assessed as reduction in bacterial load in mouse thigh at 2 g after 24 hrs; assay type: functional, Thigh muscle; method in brief: as §3
Klebsiella pneumoniae [31] = experiment: Antimicrobial activity against Klebsiella pneumoniae isolate KPC 354 in immunocompetent mouse thigh infection model assessed as reduction in bacterial load in mouse thigh at 1 g after 24 hrs; assay type: functional, Thigh muscle; method in brief: as §3
Klebsiella pneumoniae [32] = experiment: Antimicrobial activity against Klebsiella pneumoniae isolate KPC 356 in immunocompetent mouse thigh infection model assessed as reduction in bacterial load in mouse thigh at 1 g after 24 hrs; assay type: functional, Thigh muscle; method in brief: as §3
Klebsiella pneumoniae [33] = experiment: Antimicrobial activity against Klebsiella pneumoniae isolate KPC 359 in immunocompetent mouse thigh infection model assessed as reduction in bacterial load in mouse thigh at 2 g after 24 hrs; assay type: functional, Thigh muscle; method in brief: as §3
Klebsiella pneumoniae [34] = experiment: Antimicrobial activity against Klebsiella pneumoniae isolate KPC 357 by Etest; assay type: functional; method in brief: as §2
Klebsiella pneumoniae [35] = experiment: Antimicrobial activity against Klebsiella pneumoniae isolate KPC 359 by broth microdilution method; assay type: functional
Method in brief: (§5)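 Clinical KPC-producing isolate, stored at −80°C in double-strength skim milk, subcultured twice on Trypticase soy agar with 5% sheep blood at 35°C. MIC by broth microdilution per CLSI methods, run in triplicate, modal MIC reported; quality control strain PSA 27853 included.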

Klebsiella pneumoniae [36] = experiment: Antimicrobial activity against Klebsiella pneumoniae isolate KPC 359 by Etest; assay type: functional; method in brief: as §2
Klebsiella pneumoniae [37] = experiment: Antimicrobial activity against Klebsiella pneumoniae isolate KPC 360 by broth microdilution method; assay type: functional; method in brief: as §5
Klebsiella pneumoniae [38] = experiment: Antimicrobial activity against Klebsiella pneumoniae isolate KPC 360 by Etest; assay type: functional
Method in brief: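 Clinical KPC-producing isolate stored at −80°C in double-strength skim milk and subcultured twice on blood agar (5% sheep blood) at 35°C before testing. Etest strip MIC read per manufacturer's interpretation, run in triplicate, modal value reported; quality control strain PSA 27853 included.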

Klebsiella pneumoniae [39] = experiment: Antimicrobial activity against Klebsiella pneumoniae isolate KPC 361 by broth microdilution method; assay type: functional; method in brief: as §1
Klebsiella pneumoniae [40] = experiment: Antimicrobial activity against Klebsiella pneumoniae isolate KPC 361 by Etest; assay type: functional; method in brief: as §2
[41] = fT>MIC in Klebsiella pneumoniae isolate KPC 353 infected in human at 1 g administered as 4 hrs infusion every 8 hrs; assay type: functional

## C[C@@H](O)[C@H]1C(=O)N2C(C(=O)O)=C(S[C@@H]3CN[C@H](C(=O)N(C)C)C3)[C@H](C)[C@H]12 [MEROPENEM]
Klebsiella pneumoniae [1]
  MIC: 2 mg/L (≈ 5.22 µM)

## C[C@@H](O)[C@H]1C(=O)N2C(C(=O)O)=C(S[C@@H]3CN[C@H](CNS(N)(=O)=O)C3)[C@H](C)[C@H]12 [DORIPENEM]
Klebsiella pneumoniae [2]
  MIC: 4 mg/L (≈ 9.51 µM)
Klebsiella pneumoniae [3]
  MIC: 3 mg/L (≈ 7.13 µM)
Klebsiella pneumoniae [4]
  MIC: 4 mg/L (≈ 9.51 µM)
Klebsiella pneumoniae [5]
  MIC: 4 mg/L (≈ 9.51 µM)
Klebsiella pneumoniae [6]
  MIC: 8 mg/L (≈ 19 µM)
Klebsiella pneumoniae [7]
  MIC: 12 mg/L (≈ 28.5 µM)
Klebsiella pneumoniae [8]
  MIC: 8 mg/L (≈ 19 µM)
[9]
  fT>MIC: 82.5%
[10]
  fT>MIC: 70%
[11]
  fT>MIC: 82.5%
[12]
  fT>MIC: 52.5%
[13]
  fT>MIC: 70%
[14]
  fT>MIC: 52.5%
[15]
  fT>MIC: 70%
[16]
  fT>MIC: 0%
[17]
  fT>MIC: 52.5%
[18]
  fT>MIC: 0%
[19]
  fT>MIC: 52.5%
[20]
  fT>MIC: 0%
[21]
  fT>MIC: 0%
Klebsiella pneumoniae [22]
  log10cfu: 1
Klebsiella pneumoniae [23]
  Activity: inactive
Klebsiella pneumoniae [24]
  log10cfu: 0.02
Klebsiella pneumoniae [25]
  log10cfu: 0.02
Klebsiella pneumoniae [26]
  log10cfu: 0.02
Klebsiella pneumoniae [27]
  log10cfu: 0.02
Klebsiella pneumoniae [28]
  Activity: Active
Klebsiella pneumoniae [29]
  Activity: inactive
Klebsiella pneumoniae [30]
  log10cfu: 1
Klebsiella pneumoniae [31]
  log10cfu: 1
Klebsiella pneumoniae [32]
  log10cfu: 1
Klebsiella pneumoniae [33]
  log10cfu: 1
Klebsiella pneumoniae [34]
  MIC: 6 mg/L (≈ 14.3 µM)
Klebsiella pneumoniae [35]
  MIC: 16 mg/L (≈ 38 µM)
Klebsiella pneumoniae [36]
  MIC: > 32 mg/L
Klebsiella pneumoniae [37]
  MIC: 16 mg/L (≈ 38 µM)
Klebsiella pneumoniae [38]
  MIC: 16 mg/L (≈ 38 µM)
Klebsiella pneumoniae [39]
  MIC: 32 mg/L (≈ 76.1 µM)
Klebsiella pneumoniae [40]
  MIC: > 32 mg/L
[41]
  fT>MIC: 70%
